Rows were chosen to be rich in hits. Some 3.7% of all compounds tested hit in one or more screens of this group.
GPR7 antag: GPR7 receptor antagonists, primary screen, cell-based, fluorescence, single concentration | Neuropeptides B/W receptor type 1 (Homo sapiens), P48145 | GPR7-expressing cells, fluorescence antagonist assay | inhibition, % at 4.4 µM | 1.1% of 290,000 active | AID 1861, 2009; in the data active = inhibition above about 16%, passing the limit was not always enough;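 also: cells stimulated with the agonist NPW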
Target sequence (P48145 whole entry, looked up): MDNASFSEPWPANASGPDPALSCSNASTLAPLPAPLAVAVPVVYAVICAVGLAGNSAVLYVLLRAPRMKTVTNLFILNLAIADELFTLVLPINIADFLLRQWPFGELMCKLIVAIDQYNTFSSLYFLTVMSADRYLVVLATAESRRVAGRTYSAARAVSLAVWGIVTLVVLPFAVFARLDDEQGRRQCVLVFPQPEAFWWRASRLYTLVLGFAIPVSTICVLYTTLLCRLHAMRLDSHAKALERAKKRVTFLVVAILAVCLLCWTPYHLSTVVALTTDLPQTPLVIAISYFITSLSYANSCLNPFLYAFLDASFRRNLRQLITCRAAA
CHO parental Ca: ATP-evoked calcium signal inhibitors, parental CHO, primary screen, counter-screen for OX1R antagonist project, cell-based, fluorescence, Fluo-8 calcium dye. parental CHO-K1, ATP-induced calcium, Fluo-8 fluorescence. 0.63% of 330,000 active. inhibition, % at 5.6 µM. AID 463079, 2010;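 active = inhibition above that plate's mean sample inhibition plus 3 SD, cut at about 26% in these data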
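Test system: untransfected parental CHO cell line. Compound: one dose, 5.6 µM nominal. Detection: intracellular calcium via Fluo-8 no-wash fluorescent dye. Measure: % inhibition. Benchmarks: ATP-challenged DMSO wells low, unchallenged DMSO wells high.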
OX1R antag-1: antagonists of human orexin 1 receptor (OX1R); Orexin/Hypocretin receptor type 1 (Homo sapiens), O43613; OX1R-expressing cells, FRET antagonist read-out; inhibition, % at 6.6 µM; 1.8% of 330,000 active; AID 485270, 2010; in the data active = inhibition mostly above about 38%, no sharp cut-off; inactive = mostly below about 40%
Target sequence (O43613 whole entry, looked up): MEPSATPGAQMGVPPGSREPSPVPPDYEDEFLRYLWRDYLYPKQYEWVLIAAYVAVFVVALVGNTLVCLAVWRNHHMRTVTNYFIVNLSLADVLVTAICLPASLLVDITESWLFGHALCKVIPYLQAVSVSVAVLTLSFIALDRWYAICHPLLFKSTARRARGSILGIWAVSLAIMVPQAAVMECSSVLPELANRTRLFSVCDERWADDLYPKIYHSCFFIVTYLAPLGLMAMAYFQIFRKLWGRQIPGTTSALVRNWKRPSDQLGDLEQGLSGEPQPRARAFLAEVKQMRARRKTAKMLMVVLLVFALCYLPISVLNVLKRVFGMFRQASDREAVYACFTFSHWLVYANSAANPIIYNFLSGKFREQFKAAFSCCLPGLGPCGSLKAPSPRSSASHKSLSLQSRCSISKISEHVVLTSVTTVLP
EP2 mod: EP2 receptor modulators, cAMP readout, primary screen, cell-based, HTRF cAMP, PGE2 stimulation; EP2-expressing cells, cAMP HTRF FRET, PGE2 co-stimulation; induction, % at 25 µM; 0.83% of 260,000 active;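 active = compounds whose cAMP rise, as percent of the full-agonist control response, exceeds 60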;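 also: rat C6 glioma line stably carrying human EP2 under a CMV promoter; the protocol text gives 20 µM as final concentration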
OX1R antag-2: OX1R (HCRTR1) antagonists, primary screen, fluorescence, CHO/OX1R cells, Fluo-8 calcium, orexin A | Fluo-8 calcium fluorescence | AID 434989, 2010 | 0.43% of 330,000 active | inhibition, % at 5 µM | Orexin/Hypocretin receptor type 1 (Homo sapiens), O43613;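 active = inhibition above its plate's threshold, mean inhibition of all tested compounds on the plate plus 3 SD, cut at about 37% in these data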
PGE2 EP2 inh: human EP2 receptor antagonists, primary screen, TR-FRET cAMP, C6 glioma cells; Prostaglandin E2 receptor EP2 subtype (Homo sapiens), P43116; C6 glioma cells expressing human EP2; cells stimulated with saturating PGE2; inhibition, % at 25 µM; 0.52% of 260,000 active;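 active = percent inhibition above 40 after rounding to a whole number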;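 also: rat C6 glioma host cells with rolipram phosphodiesterase inhibitor present; the protocol text gives 20 µM as final concentration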
Large screens that a line does not name were inactive.

O=C(CN1C(=O)c2ccc([N+](=O)[O-])cc2C1=O)NCC1CCCO1 (stereo unspecified)	OX1R antag-1 68 (no result: GPR7 antag, EP2 mod, PGE2 EP2 inh)
CN(C)n1cccc1/C=C(\C#N)S(=O)(=O)c1ccc(Cl)cc1	CHO parental Ca 65, OX1R antag-2 63
CCCCCCc1cc2cc(C(N)=O)c(=N)oc2cc1O	OX1R antag-1 55
NC(=O)c1ccccc1NC(=O)Nc1cccc(Cl)c1	none
O=[N+]([O-])c1cccnc1Sc1ccc(F)cc1	none (no result: GPR7 antag, EP2 mod, PGE2 EP2 inh)
C=CCC1CCCCC12NC(=O)N(c1ccccc1)N2 (stereo unspecified)	none
CC(NC(=O)Cc1ccccc1)C(c1ccccc1)N1CCOCC1 (stereo unspecified)	none
Cc1ccc(F)c(NC(=O)Cn2cnc3sc4c(c3c2=O)CCCC4)c1	none (no result: GPR7 antag, CHO parental Ca, OX1R antag-1, OX1R antag-2)
c1ccc(CN2CCC3(CC2)SSC2(CCN(Cc4ccccc4)CC2)SS3)cc1	PGE2 EP2 inh 45 (no result: GPR7 antag, CHO parental Ca, OX1R antag-1, OX1R antag-2)
O=C(O)c1ccc(-c2ccco2)n1Cc1ccccc1	none
C=CCn1c(SCC(=O)Nc2ccc(S(N)(=O)=O)cc2)nnc1-c1cnccn1	none (no result: EP2 mod, PGE2 EP2 inh)
O=[N+]([O-])c1ccc(-n2nnnc2-c2ccccc2)cc1	OX1R antag-1 54
Cn1c(/C=C/c2cccc(Br)c2)nc2ccccc2c1=O	OX1R antag-1 60 (no result: EP2 mod, PGE2 EP2 inh)
Cc1ccc(C(C(=O)NC2CCCCC2)N(Cc2cccs2)C(=O)c2ccco2)cc1 (stereo unspecified)	none (no result: GPR7 antag, CHO parental Ca, OX1R antag-1, OX1R antag-2)
CCN(CC)c1ccc(-n2cc3c(=O)n(C)c(=O)n(C)c3c2)cc1	OX1R antag-1 74.1
CC1CCN(CCCNc2cc(NCCO)c([N+](=O)[O-])c3nonc23)CC1	OX1R antag-1 38 (no result: EP2 mod, PGE2 EP2 inh)
CCCc1cc(C(=O)OC)c(NC(=O)OCC)s1	EP2 mod 63
COc1ccc(OC(C)C(=O)Nc2ccc([N+](=O)[O-])cc2)cc1 (stereo unspecified)	none
COC(=O)C(=Cc1ccc(-c2ccsc2C(=O)OC)o1)C(=O)OC	OX1R antag-1 49.9
NC(N)=N/N=C/c1ccc(OCc2ccc(Cl)cc2)cc1	PGE2 EP2 inh 64
O=[N+]([O-])c1ccc2ncccc2c1CCc1c([N+](=O)[O-])ccc2ncccc12	PGE2 EP2 inh 53.0 (no result: GPR7 antag, CHO parental Ca, OX1R antag-1, OX1R antag-2)
Cc1cc(C)c(O)c(-c2cc(C(=O)Nc3cccnc3)[nH]n2)c1	OX1R antag-1 44
O=C(Nc1ccc(S(=O)(=O)NCc2cccnc2)cc1)c1cnccn1	none (no result: GPR7 antag, CHO parental Ca, OX1R antag-1, OX1R antag-2)
O=C(Nc1cc(Br)ccc1O)c1cnn2c(C(F)F)cc(C3CC3)nc12	none
C=CCOc1ccc(CN(C)C(=O)C2CCCO2)cc1 (stereo unspecified)	none (no result: EP2 mod, PGE2 EP2 inh)
CN(C)c1ncc(S(=O)(=O)c2ccccc2)c(-c2ccc(Cl)cc2Cl)n1	OX1R antag-1 53, EP2 mod 65 (no result: PGE2 EP2 inh)
CC(C)CCN1C(=O)c2cccc3c(N)ccc(c23)C1=O	CHO parental Ca 85, OX1R antag-2 91 (no result: GPR7 antag, EP2 mod, PGE2 EP2 inh)
CSCCC(NS(=O)(=O)c1ccccc1F)C(=O)Nc1cccc(C)n1 (stereo unspecified)	none (no result: EP2 mod, PGE2 EP2 inh)
O=C(Nc1cccnc1)c1ccc(-c2ccccc2)cc1	none
NC(=O)c1nnn(-c2ccc([N+](=O)[O-])cc2)c1-c1ccccc1	OX1R antag-1 44
CN1CCCN(Cc2ccc(Cl)cc2Cl)CC1	none (no result: PGE2 EP2 inh)
Cc1cc(NS(=O)(=O)c2ccc(NC(=O)COc3ccccc3C(C)(C)C)cc2)no1	none (no result: EP2 mod, PGE2 EP2 inh)
O=C(Nc1cccc(F)c1)c1ccccc1-c1ccccc1	none
C[C@H]1C(=O)N(c2ccccc2)[C@@H]1c1ccccc1	none (no result: GPR7 antag, EP2 mod, PGE2 EP2 inh)
CC(=O)c1sc(C(C)(C)C)cc1NC(=O)c1ccccc1C(=O)O	EP2 mod 76.9
CC1(C)OC(=O)N(CCc2ccccc2)C1(C)O (stereo unspecified)	none
Cc1nc2cnccc2n1C	none
Cc1ccccc1C1CCCN(C(=O)c2cc(COc3c(F)cccc3F)on2)C1 (stereo unspecified)	CHO parental Ca 43
C=CCN=C1S/C(=C/c2cccc([N+](=O)[O-])c2)C(=O)N1CC=C	EP2 mod 64.2
Cc1nc2ccccc2c(=O)n1CCc1ccccc1	none (no result: EP2 mod, PGE2 EP2 inh)
CN(C)C(CNC(=O)c1ccc2c(c1)S(=O)(=O)c1ccccc1C2=O)c1ccco1 (stereo unspecified)	OX1R antag-1 74
Cc1cc(C)cc(C(=O)NCC(=O)OCC(=O)Nc2ccc(C)cc2Br)c1	none
Cc1ccc2nc(Cl)nc(-c3ccccc3)c2c1	none
CCc1cc(NCCN2CCOCC2)n2nc3nc(C)cc(C)c3c2n1	none (no result: GPR7 antag, CHO parental Ca, OX1R antag-1, OX1R antag-2, PGE2 EP2 inh)
O=C(Cc1c(F)cccc1Cl)Nc1ccccc1C(=O)N1CCCCC1	none (no result: GPR7 antag, EP2 mod, PGE2 EP2 inh)
c1ccc(CN2CCOCC2)cc1	none
COc1cc(NC(=S)Nc2ncccc2C)cc(OC)c1OC	OX1R antag-1 45
CCOc1ccc(C2c3cc(OC)c(OC)cc3CC(=O)N2c2ccccc2)cc1 (stereo unspecified)	none
COc1ccc(Nc2cc(NCCCO)c([N+](=O)[O-])c3nonc23)cc1	OX1R antag-1 49 (no result: EP2 mod, PGE2 EP2 inh)
O=C(Nc1ccc(Br)cc1Cl)N1CCOCC1	none
O=C(CN1C(=O)c2ccc([N+](=O)[O-])cc2C1=O)NC1CCS(=O)(=O)C1 (stereo unspecified)	OX1R antag-1 56 (no result: GPR7 antag, EP2 mod, PGE2 EP2 inh)
Cc1nn2c(C(F)(F)F)c3c(nc2c1-c1ccccc1)CCC3	EP2 mod 62.0
COc1ccc(NC(=O)COc2ccc(N(C)S(=O)(=O)c3ccc(Cl)cc3)cc2)cc1OC	CHO parental Ca 90, OX1R antag-1 45, OX1R antag-2 51 (no result: GPR7 antag, EP2 mod, PGE2 EP2 inh)
Cc1ccc(C(=O)NCCn2cc(SCC(=O)Nc3nnc(C)s3)c3ccccc32)cc1	GPR7 antag 19
CCN(C(=O)COC(=O)c1ccc([N+](=O)[O-])o1)C1CCCCC1	OX1R antag-1 29.3 (no result: GPR7 antag, EP2 mod, PGE2 EP2 inh)
COc1cc(C(=S)N2CCCC2)ccc1OS(=O)(=O)c1ccc(NC(C)=O)cc1	none
CCCn1c(N)c(C(=O)CSc2nnc(N)s2)c(=O)[nH]c1=O	none (no result: GPR7 antag, EP2 mod, PGE2 EP2 inh)
O=C(CSc1ccc([N+](=O)[O-])cc1)Nc1cccc(S(=O)(=O)Nc2ccccc2F)c1	CHO parental Ca 46.4
C[C@@H]1NC(=O)[C@H](CCC(N)=O)NC(=O)c2cc([N+](=O)[O-])cc(I)c2NCCC[C@@H](C(N)=O)NC1=O	OX1R antag-1 61
CC(C)C(=O)c1cn(CC(=O)NC(C)(C)C)c2ccccc12	none (no result: GPR7 antag, CHO parental Ca, OX1R antag-1, OX1R antag-2)
COc1ccc(CC(=O)Nc2ccc(S(=O)(=O)N3CCOCC3)cc2)cc1	none (no result: GPR7 antag, EP2 mod, PGE2 EP2 inh)
c1csc(-c2csc3nc(CN4CCOCC4)nc(NCc4ccc5c(c4)OCO5)c23)c1	GPR7 antag 19.1
